Compounds with a hit are over-represented: about 5.2% of the library has one in this group of screens.
M1 ag: M1 muscarinic receptor agonism. CHO-M1 cells, Fluo-4 calcium fluorescence, agonist mode; stronger effect = higher value. B-score at 10 µM. 3% of 64,000 active. AID 626;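 active = fluorescence rise, raw or as B-score row- and column-corrected plate score, outside the 99.7% band of its plate's samples, either direction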
WNV NS2B-NS3 inh: WNV NS2B-NS3 proteinase inhibition; P06935; WNV NS2B-NS3 protease, fluorogenic substrate Ex360/Em465; stronger effect = lower value; z-score (test concentration not listed); 0.18% of 65,000 active; in the data active = z-score below about -3
E coli WT exp: growth inhibitors of E. coli BW25113 wild type | 0.15% of 98,000 active | OD600 absorbance | growth inhibition, % at 100 µM;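 active = growth inhibition above about 50% at one test dose, limit read from the data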;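 also: growth measured after 20 h incubation at 37 °C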
M1 antag: antagonists of rat M1 muscarinic receptor; B-score at 10 µM; 3.4% of 64,000 active; P08482; CHO-M1 cells, Fluo-4 calcium, ACh EC80 antagonist mode; stronger effect = lower value;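 active = calcium fluorescence response, raw or row-and-column corrected B-score, differing from the plate sample mean either way at a set confidence level, mostly lower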
Target sequence (P08482 whole entry, looked up): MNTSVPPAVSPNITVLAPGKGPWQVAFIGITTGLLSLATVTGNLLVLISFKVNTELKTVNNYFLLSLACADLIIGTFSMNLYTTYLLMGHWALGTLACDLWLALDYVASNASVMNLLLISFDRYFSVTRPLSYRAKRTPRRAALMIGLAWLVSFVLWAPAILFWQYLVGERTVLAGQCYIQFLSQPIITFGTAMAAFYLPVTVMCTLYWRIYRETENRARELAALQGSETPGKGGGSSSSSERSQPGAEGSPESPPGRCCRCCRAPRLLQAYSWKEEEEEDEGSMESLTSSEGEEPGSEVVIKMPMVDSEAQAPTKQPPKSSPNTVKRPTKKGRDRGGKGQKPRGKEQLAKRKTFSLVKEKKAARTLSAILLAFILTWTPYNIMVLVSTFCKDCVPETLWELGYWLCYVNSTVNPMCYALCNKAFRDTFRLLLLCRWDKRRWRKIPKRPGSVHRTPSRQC
AP complement: orthogonal test for alternative complement pathway inhibitors | inhibition, % at 5 µM | 0.08% of 62,000 active | Human serum alternative complement pathway, LPS-coated ELISA, C3 deposition; tested in compound mixtures | AID 1235;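 active = inhibition above 30% in each of the two pooled mixtures holding the compound, so the lower value exceeds 30%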
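Medium: diluted human serum in Mg2+-EGTA GVB++. Assay system: human serum complement alternative pathway, C3 deposition onto LPS. Also added: Plate-bound LPS. Technique: Anti-C3 ELISA, OD 450 nm. Measure: percent inhibition. Incubation: 1 h at 37 °C. Dosing: 5 µM each compound, pools of ten, 50 µM per pool.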
tolC growth inh: growth inhibitors of E. coli BW25113 tolC mutant; 2.2% of 65,000 active; growth inhibition, % at 10 µM (by protocol); OD615;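 active = growth inhibition at or above a cutoff equal to the mean over every tested compound plus 3 SD, cut at about 60% in these data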;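 also: growth measured after 20 h incubation at 37 °C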
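Test system: tolC-deleted E. coli BW25113 | Medium: LB with kanamycin 50 µg/mL | Compound dosing: Single concentration, 10 µM final per compound | Schedule: 37 °C, 20 h exposure | Measured by: OD at 615 nm | Evaluation: Percent growth inhibition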
M1 agonist conf: rat M1 muscarinic agonism, confirmation; AID 1488; 19% of 1,700 active; shares compounds with M1 ag; fluorescence change (max-min) at 10 µM; CHO-M1 cells, Fluo-4 calcium fluorescence, agonist mode; actives lie on both sides;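 active = fluorescence change differs from the solvent-only DMSO control mean at a set confidence level in both duplicate runs; inconclusive = differs from solvent-only control mean in just one of two runs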;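 also: an EC20 dose of acetylcholine follows compound addition during the same imaging run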
M4 ag counter: counter-screen for M1 agonists: activity at rat M4 receptor | shares compounds with M1 ag | CHO M4/Gqi5 cells, Fluo-4 calcium fluorescence, agonist mode; actives lie on both sides | fluorescence change (max-min) at 10 µM | 9% of 1,700 active;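 active = fluorescence change differing from the plate's solvent-only control wells at 99.7% confidence in both duplicates, whether higher or lower; inconclusive = differs from solvent controls in only one of two duplicates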
Hits are given with their value; n = inactive; u = inconclusive; x = not tested or not shown.

SMILES	M1 ag	WNV NS2B-NS3 inh	E coli WT exp	M1 antag	AP complement	tolC growth inh	M1 agonist conf	M4 ag counter
COc1ccc(-c2nnc3sc(-c4ccco4)nn23)cc1OC	4.3	n	n	n	n	n	n	n
O=c1[nH]c(Nc2ccccc2)cc2ccccc12	5.49	n	n	n	n	n	u	n
CN(C)c1ccc(-c2nn3c(C4CCCCC4)nnc3s2)cc1	n	n	n	n	n	n	x	x
CCN1CCN(Cc2ccc(OC)c(OCc3ccccc3)c2)CC1	n	n	n	n	n	n	x	x
CCCn1c(C2CC(=O)N(c3cc(OC)ccc3OC)C2)nc2ccccc21 (stereo not given)	3.73	n	n	n	n	n	n	n
Cc1ccc(Cn2cccc(NC(=O)c3ccco3)c2=O)cc1	n	n	n	n	n	n	x	x
O=C(O)c1ccc(S(=O)(=O)N2CCCCCC2)cc1	x	x	n	x	x	x	x	x
N#Cc1c(NC(=O)c2nc3ncccn3n2)sc2c1CCCCC2	-1.8	n	n	n	n	n	u	n
COc1ccc(Cl)cc1CN1CCN(c2nc(C)cc(C)c2C#N)CC1	7.45	n	n	n	n	96.9	n	n
CC(C)(C)c1cc(NS(=O)(=O)c2ccc3c(c2)OCCO3)on1	n	n	n	n	n	n	x	x
Cc1sc2nc(CSc3nc4ccccc4c(=O)n3CCCN3CCOCC3)[nH]c(=O)c2c1C	10.5	n	n	n	n	n	n	n
O=c1c2ccccc2c(/C=N/n2cnnc2)c(O)n1-c1ccccc1F	54.6	n	n	n	n	n	350	698
Cc1ccc(CNC(=O)c2cc3c(=O)n4ccccc4nc3n(CC3CCCO3)c2=N)cc1 (stereo not given)	5.2	n	n	n	x	n	n	n
COc1ccc(Cl)c(NC(=O)NCCN2CCN(c3ccccc3)CC2)c1	2.3	n	n	n	n	n	-28	n
COC(=O)c1cc(=O)n(Cc2ccco2)c(=Nc2ccc(F)c(Cl)c2)s1	7.1	n	n	n	n	n	n	n
CCOC(=O)C1CCCN(C(=O)Cn2sc3nc(C)cc(C)c3c2=O)C1 (stereo not given)	5.9	n	n	n	n	n	n	n
COC(=O)c1c(NC(=O)CN2CCN(c3ccccc3)CC2)c2c(C)cccc2n1C	4.53	n	n	n	n	n	-25.1	u
Cn1c(CC2C(=O)Nc3ccc(Br)cc32)nc2ccccc2c1=O (stereo not given)	1.98	n	n	n	n	n	u	n
CN1CCc2c(sc3c2C(=O)NC(c2cccs2)N3)C1 (stereo not given)	n	n	n	n	n	n	x	x
Cc1noc(C)c1S(=O)(=O)Nc1ccc(C(=O)NC2CCCCCC2)cc1	n	n	n	n	n	n	x	x
CCN1CCN(C(=O)CCCCCn2c(=O)[nH]c3cc(C(=O)OC)ccc3c2=O)CC1	n	n	n	n	n	n	x	x
Cc1ccc(N(C(C)C(=O)N2CCC(C)CC2)S(C)(=O)=O)cc1C (stereo not given)	2.5	n	n	n	n	n	n	n
Cc1cc(C)c2cc(C#N)c(SCC(=O)NCC3CCCO3)nc2c1 (stereo not given)	2.64	n	n	n	n	n	u	u
Cc1cc(C)cc(N2CC(c3nc4ccccc4n3C)CC2=O)c1 (stereo not given)	n	n	n	n	n	n	x	x
CCOC(=O)c1sc2nc3n(c(=O)c2c1C)CCC(C)CC3 (stereo not given)	n	n	n	n	n	n	x	x
SMILES	M1 ag	WNV NS2B-NS3 inh	E coli WT exp	M1 antag	AP complement	tolC growth inh	M1 agonist conf	M4 ag counter
CCOC(=O)N1CCC(NC(=O)C2CCN(S(=O)(=O)c3c(C)noc3C)CC2)CC1	n	n	n	n	n	n	x	x
C=CCn1cnc2c(c1=O)c1nc3ccccc3nc1n2/N=C/c1cc(OC)c(OC)c(OC)c1	11.1	n	n	-2.16	n	77.2	-32.7	n
CCN(CC(=O)Nc1cccc(OC)c1)C(=O)C1CCN(C(=O)Nc2ccccc2)CC1	n	n	n	n	n	n	x	x
O=c1[nH]c(=O)n(C2CCCO2)cc1Br (stereo not given)	n	n	n	n	n	n	x	x
CN1CCn2c1nc(N1CCOCC1)nc2=O	n	n	n	n	n	n	x	x
O=c1c(C=NCCCn2ccnc2)c(-c2ccccc2)[nH]n1-c1nc2ccccc2s1	5.2	n	n	n	x	n	n	n
Cc1cccc(N2CCN(CC(=O)Nc3nccs3)CC2)c1C	x	x	n	x	x	x	x	x
CCc1ccc(C(=O)COC(=O)c2cnccn2)cc1	x	x	n	x	x	x	x	x
CC(Sc1nnc(N)s1)c1ccccc1Cl (stereo not given)	n	n	n	n	n	n	x	x
COc1cc(NC(=O)c2cccc3c2C(=O)N(Cc2cccnc2)C3)cc(OC)c1OC	3.21	n	n	n	n	n	n	n
CCCc1ccccc1OCCNC(C)=O	n	n	n	n	n	n	x	x
COc1cccc(/C=N/n2c(N)nc3ccccc32)c1OC	x	x	n	x	x	x	x	x
O=c1c2ccccc2nc2n1CC/C2=C/N1CCN(c2cccc(C(F)(F)F)c2)CC1	n	n	n	n	n	n	x	x
Cc1c(C(=O)NCCc2ccccc2)oc2ccc(S(=O)(=O)N3CCOCC3)cc12	2.3	n	n	n	n	n	-31	u
CCOC(=O)N1CCC(N2Cc3cccc(C(=O)NCc4ccc(C)cc4)c3C2=O)CC1	n	n	n	n	n	n	x	x
Cn1cnnc1SCc1cccc(Br)c1	x	x	n	x	x	x	x	x
CCOc1cc(C2C(C(=O)OCC(C)C)=C(C)N=C3SCCC(=O)N32)ccc1OC(C)=O (stereo not given)	n	n	n	n	n	n	x	x
O=C(O)CSc1nnc(CNc2ccccc2Cl)n1-c1ccccc1	84	n	n	3	n	n	u	n
Cc1ccc(C2C(C#N)=C(N)SC(N)=C2C#N)cc1	n	n	n	n	n	n	x	x
Cc1ccc(C(C)C)cc1OCCOCCN1CCCC1	x	x	n	x	x	x	x	x
Cc1cc(=O)oc2ccc(OCC(=O)N(Cc3ccc(F)cc3)Cc3ccco3)cc12	6.36	n	n	-2.41	n	n	u	n
CCOc1ccc2nc(N3CCCC(C(=O)NCCCN4CCOCC4)C3)sc2c1 (stereo not given)	2.08	n	n	n	n	n	n	n
CCn1c(C)nc2cc(C(=O)OC(C(F)(F)C(F)F)C(F)(F)C(F)F)ccc21	11	n	n	-0.79	n	n	n	n
CCCc1nnc(NC(=O)C2CCCO2)s1 (stereo not given)	n	n	n	n	n	n	x	x
C=CCOC(=O)C1=C(C)OC(N)=C(C#N)C1c1ccoc1 (stereo not given)	21	n	n	n	n	n	n	n
CC1(C)CC(=O)C2=C(C1)N(c1cccc(O)c1)C1=C(C2)C(=O)CC(C)(C)C1	22.5	n	n	n	n	n	221	170

Screening results as filed in PubChem.
